In brackets after ≈: the same amount, converted by molar mass. Activity calls are given as the source filed them. No cut-off for these calls is given here.
Tests used:
[1] = test system: Staphylococcus aureus; test: Antimicrobial activity against Staphylococcus aureus ATCC 29213 after 24 to 48 hrs by two-fold broth microdilution method; type: functional
[2] = test system: Escherichia coli; test: Antimicrobial activity against Escherichia coli ATCC 25922 after 24 to 48 hrs by two-fold broth microdilution method; type: functional
[3] = test system: Candida albicans; test: Antimicrobial activity against Candida albicans ATCC 537Y after 48 hrs by two-fold broth microdilution method; type: functional
Method in brief: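 Two-fold serial dilutions in RPMI 1640 per CLSI M27-A2. Stocks in DMSO/RPMI 1:20 v/v. Test range 1.0–64 µM. Inoculum set to 0.5 McFarland, then diluted in saline and RPMI 1640. Plates held at 35 °C for 48 h. MIC is the lowest concentration giving prominent growth reduction. Run in triplicate.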

[4] = test system: Klebsiella pneumoniae; test: Antimicrobial activity against Klebsiella pneumoniae ATCC 700603 at 128 uM after 24 to 48 hrs by two-fold broth microdilution method; type: functional, organism-based
Method in brief: (§1)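 Antibacterial microdilution in CAMH, inoculum 0.5 McFarland diluted in saline/CAMH, 35 °C for 18 h, with further reads at 24 and 48 h. Activity is scored at the maximum tested concentration, 128 µM. Triplicate.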

[5] = test system: Enterobacter cloacae; test: Antimicrobial activity against Enterobacter cloacae ATCC 23355 at 128 uM after 24 to 48 hrs by two-fold broth microdilution method; type: functional, organism-based; method in brief: as §1
[6] = test system: Serratia marcescens; test: Antimicrobial activity against Serratia marcescens ATCC 14576 at 128 uM after 24 to 48 hrs by two-fold broth microdilution method; type: functional, organism-based; method in brief: as §1
[7] = test system: Staphylococcus aureus; test: Antimicrobial activity against Staphylococcus aureus ATCC 29213 after 18 hrs by modified broth microdilution method; type: functional
Method in brief: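 PGI90, the concentration giving 90% growth inhibition, fitted with an exponential growth curve from at least seven concentrations of the MIC assay. Inhibition % = [(Ac − Ap)/Ac] × 100 from A620 of drug-free control versus drug-treated culture. Checked by a modified broth microdilution (Phase 2).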

[8] = test system: Escherichia coli; test: Antimicrobial activity against Escherichia coli ATCC 25922 at 128 uM after 24 to 48 hrs by two-fold broth microdilution method; type: functional, organism-based; method in brief: as §1
[9] = test system: Enterococcus faecalis; test: Antimicrobial activity against Enterococcus faecalis ATCC 29212 after 24 to 48 hrs by two-fold broth microdilution method; type: functional
[10] = test system: Candida albicans; test: Antimicrobial activity against Candida albicans ATCC 537Y at 64 uM after 48 hrs by two-fold broth microdilution method; type: functional, organism-based
Method in brief: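 Single top concentration of the antifungal microdilution: RPMI 1640, inoculum 0.5 McFarland diluted in saline/RPMI, 35 °C for 48 h. Activity is judged at the highest tested level, 64 µM. Run in triplicate.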

Row | SMILES | MIC [1] | MIC90 [1] | MIC [2] | MIC90 [2] | MIC [3] | MIC90 [3] | Activity [4] | Activity [5] | Activity [6] | log(1/MIC>90) [7] | Activity [8] | MIC [9] | MIC90 [9] | Activity [10]
1 | CCCCOc1ccc(C2=NN(C(C)=O)C(c3ccc([N+](=O)[O-])o3)O2)cc1 (configuration not stated) | 16 µM (≈ 5.97 µg/mL) | 16.9 µM (≈ 6.3 µg/mL) | 64 µM (≈ 23.9 µg/mL) | 77.9 µM (≈ 29.1 µg/mL) | 32 µM (≈ 11.9 µg/mL) | 41 µM (≈ 15.3 µg/mL) | inactive | inactive | inactive | 4.77 |  |  |  | 
2 | CC(=O)N1N=C(c2ccc(C)cc2)OC1c1ccc([N+](=O)[O-])o1 (configuration not stated) | 8 µM (≈ 2.52 µg/mL) | 12.2 µM (≈ 3.85 µg/mL) |  |  | 32 µM (≈ 10.1 µg/mL) | 49.9 µM (≈ 15.7 µg/mL) | inactive | inactive | inactive | 4.91 | inactive |  |  | 
3 | Cc1ccc(C(=O)N/N=C/c2ccc([N+](=O)[O-])o2)cc1 | 8 µM (≈ 2.19 µg/mL) | 9.42 µM (≈ 2.57 µg/mL) |  |  | 32 µM (≈ 8.74 µg/mL) | 58.3 µM (≈ 15.9 µg/mL) | inactive | inactive | inactive | 4.97 | inactive | 8 µM (≈ 2.19 µg/mL) | 14.2 µM (≈ 3.87 µg/mL) | 
4 | Cc1cc(NS(=O)(=O)c2ccc(N)cc2)no1 [SULFAMETHOXAZOLE] |  |  | 16 µM (≈ 4.05 µg/mL) |  |  |  |  |  | inactive |  |  |  |  | 
5 | CCOc1ccc(C(=O)N/N=C/c2ccc([N+](=O)[O-])o2)cc1 | 2 µM (≈ 0.607 µg/mL) | 3.7 µM (≈ 1.12 µg/mL) |  |  |  |  | inactive | inactive | inactive | 5.43 | inactive | 32 µM (≈ 9.7 µg/mL) | 34.9 µM (≈ 10.6 µg/mL) | inactive
6 | CC(C)(C)c1ccc(C(=O)N/N=C/c2ccc([N+](=O)[O-])o2)cc1 | 4 µM (≈ 1.26 µg/mL) | 5.28 µM (≈ 1.66 µg/mL) |  |  |  |  | inactive | inactive | inactive | 5.28 | inactive | 32 µM (≈ 10.1 µg/mL) | 59.8 µM (≈ 18.9 µg/mL) | inactive
7 | COc1ccc(C2=NN(C(C)=O)C(c3ccc([N+](=O)[O-])o3)O2)cc1 (configuration not stated) | 8 µM (≈ 2.65 µg/mL) | 10.9 µM (≈ 3.6 µg/mL) |  |  |  |  | inactive | inactive | inactive | 4.96 | inactive |  |  | inactive
8 | CCC(C)n1ncn(-c2ccc(N3CCN(c4ccc(OCC5COC(Cn6cncn6)(c6ccc(Cl)cc6Cl)O5)cc4)CC3)cc2)c1=O (configuration not stated) [ITRACONAZOLE] |  |  |  |  | < 20 µM |  |  |  |  |  |  |  |  | 
9 | CC(=O)N1N=C(c2ccc(I)cc2)OC1c1ccc([N+](=O)[O-])o1 (configuration not stated) | 4 µM (≈ 1.71 µg/mL) | 6.29 µM (≈ 2.69 µg/mL) |  |  |  |  | inactive | inactive | inactive | 5.13 | inactive |  |  | inactive
10 | O=C(N/N=C/c1ccc([N+](=O)[O-])o1)c1ccccc1 | 4 µM (≈ 1.04 µg/mL) | 5.27 µM (≈ 1.37 µg/mL) | 16 µM (≈ 4.15 µg/mL) | 30.4 µM (≈ 7.89 µg/mL) | 32 µM (≈ 8.3 µg/mL) | 60.3 µM (≈ 15.6 µg/mL) | inactive | inactive | inactive | 5.28 |  | 32 µM (≈ 8.3 µg/mL) | 58.8 µM (≈ 15.2 µg/mL) | 
11 | CCc1ccc(C2=NN(C(C)=O)C(c3ccc([N+](=O)[O-])o3)O2)cc1 (configuration not stated) | 8 µM (≈ 2.63 µg/mL) | 10.2 µM (≈ 3.34 µg/mL) |  |  | 32 µM (≈ 10.5 µg/mL) | 48.2 µM (≈ 15.9 µg/mL) | inactive | inactive | inactive | 4.99 | inactive |  |  | 
12 | CCCCc1ccc(C2=NN(C(C)=O)C(c3ccc([N+](=O)[O-])o3)O2)cc1 (configuration not stated) | 16 µM (≈ 5.72 µg/mL) | 18.5 µM (≈ 6.6 µg/mL) |  |  |  |  | inactive | inactive | inactive | 4.73 | inactive |  |  | inactive
13 | CC(=O)N1N=C(c2ccccc2)OC1c1ccc([N+](=O)[O-])o1 (configuration not stated) | 4 µM (≈ 1.21 µg/mL) | 8.93 µM (≈ 2.69 µg/mL) |  |  | 8 µM (≈ 2.41 µg/mL) | 15.8 µM (≈ 4.77 µg/mL) | inactive | inactive | inactive | 5.05 | inactive | 32 µM (≈ 9.64 µg/mL) | 52.9 µM (≈ 15.9 µg/mL) | 
14 | COc1ccc(C(=O)N/N=C/c2ccc([N+](=O)[O-])o2)cc1 | 4 µM (≈ 1.16 µg/mL) | 4.11 µM (≈ 1.19 µg/mL) | 32 µM (≈ 9.26 µg/mL) | 84 µM (≈ 24.3 µg/mL) | 32 µM (≈ 9.26 µg/mL) | 54.6 µM (≈ 15.8 µg/mL) | inactive | inactive | inactive | 5.39 |  | 8 µM (≈ 2.31 µg/mL) | 14.6 µM (≈ 4.23 µg/mL) | 
15 | CC(=O)N1N=C(c2ccc(F)cc2)OC1c1ccc([N+](=O)[O-])o1 (configuration not stated) | 8 µM (≈ 2.55 µg/mL) | 8.43 µM (≈ 2.69 µg/mL) | 64 µM (≈ 20.4 µg/mL) | 91 µM (≈ 29.1 µg/mL) | 32 µM (≈ 10.2 µg/mL) | 43.1 µM (≈ 13.8 µg/mL) | inactive | inactive | inactive | 5.07 |  | 64 µM (≈ 20.4 µg/mL) | 97.3 µM (≈ 31.1 µg/mL) | 
16 | O=C(N/N=C/c1ccc([N+](=O)[O-])o1)c1ccc(Cl)cc1Cl | 4 µM (≈ 1.31 µg/mL) | 4.83 µM (≈ 1.58 µg/mL) | 64 µM (≈ 21 µg/mL) | 87.7 µM (≈ 28.8 µg/mL) | 32 µM (≈ 10.5 µg/mL) | 48 µM (≈ 15.8 µg/mL) | inactive | inactive | inactive | 5.13 |  | 32 µM (≈ 10.5 µg/mL) | 58.7 µM (≈ 19.3 µg/mL) | 
17 | O=C(N/N=C/c1ccc([N+](=O)[O-])o1)c1ccc(Cl)c(Cl)c1 | 4 µM (≈ 1.31 µg/mL) | 7.49 µM (≈ 2.46 µg/mL) | 64 µM (≈ 21 µg/mL) | 85 µM (≈ 27.9 µg/mL) | 16 µM (≈ 5.25 µg/mL) | 32.2 µM (≈ 10.6 µg/mL) | inactive | inactive | inactive | 5.5 |  | 32 µM (≈ 10.5 µg/mL) | 59.7 µM (≈ 19.6 µg/mL) | 
18 | CCCc1ccc(C2=NN(C(C)=O)C(c3ccc([N+](=O)[O-])o3)O2)cc1 (configuration not stated) | 8 µM (≈ 2.75 µg/mL) | 15.4 µM (≈ 5.28 µg/mL) |  |  | 32 µM (≈ 11 µg/mL) | 46 µM (≈ 15.8 µg/mL) | inactive | inactive | inactive | 4.81 | inactive |  |  | 
19 | CCc1ccc(C(=O)N/N=C/c2ccc([N+](=O)[O-])o2)cc1 | 4 µM (≈ 1.15 µg/mL) | 3.68 µM (≈ 1.06 µg/mL) | 64 µM (≈ 18.4 µg/mL) | 110 µM (≈ 31.7 µg/mL) | 32 µM (≈ 9.19 µg/mL) | 54 µM (≈ 15.5 µg/mL) | inactive | inactive | inactive | 5.43 |  | 64 µM (≈ 18.4 µg/mL) | 69.1 µM (≈ 19.9 µg/mL) | 
20 | O=C(N/N=C/c1ccc([N+](=O)[O-])o1)c1ccc(C(F)(F)F)cc1 | 4 µM (≈ 1.31 µg/mL) | 4.34 µM (≈ 1.42 µg/mL) | 64 µM (≈ 20.9 µg/mL) | 92.2 µM (≈ 30.2 µg/mL) | 32 µM (≈ 10.5 µg/mL) | 47.8 µM (≈ 15.6 µg/mL) | inactive | inactive | inactive | 5.36 |  | 32 µM (≈ 10.5 µg/mL) | 60.9 µM (≈ 19.9 µg/mL) | 
21 | O=C(N/N=C/c1ccc([N+](=O)[O-])o1)c1ccc(Cl)cc1 | 4 µM (≈ 1.17 µg/mL) | 5.52 µM (≈ 1.62 µg/mL) | 64 µM (≈ 18.8 µg/mL) | 102 µM (≈ 30 µg/mL) | 32 µM (≈ 9.4 µg/mL) | 53 µM (≈ 15.6 µg/mL) | inactive | inactive | inactive | 5.26 |  | 32 µM (≈ 9.4 µg/mL) | 40.7 µM (≈ 12 µg/mL) | 
